Results: ChEMBL document CHEMBL1152863, “Synthesis, HIV-RT inhibitory activity and SAR of 1-benzyl-1H-1,2,3-triazole derivatives of carbohydrates” (Eur J Med Chem, 2009)

Columns and labels:
[1] = Cytotoxicity against african green monkey Vero cells after 72 hrs by MTT assay; assay type: cell-based; conditions: chlorocebus sabaeus
Procedure, shortened: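 Vero cells grown in DMEM with 5% FBS, penicillin/streptomycin, 37 °C, 5% CO2; monolayers of about 10^4 cells exposed to several compound concentrations for 72 h. MTT solution (1 mg/mL) then added to assess viability. CC50 obtained by linear regression of dose-response curves; duplicates, at least three independent experiments.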

[2] = target: Human immunodeficiency virus type 1 reverse transcriptase (Human immunodeficiency virus 1) (UniProt Q72547); test: Inhibition of polymerase activity of HIV1 recombinant reverse transcriptase expressed in Escherichia coli at 50 uM
Procedure, shortened: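 Single-concentration test: compounds at 50 on recombinant HIV-1 RT (66 kDa, E. coli-expressed from pUC12N, Sephadex G-25 fraction) polymerase activity. 50 mM Tris-HCl pH 7.8, 6 mM MgCl2, 1 mM DTT, 50 mM KCl, dTTP with [3H]dTTP, poly(rA)·oligo(dT) template-primer, 1 U enzyme; 30 min at 37 °C; TCA precipitation onto filters, incorporated 3H by scintillation counting.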

[3] = target: Human immunodeficiency virus type 1 reverse transcriptase (Human immunodeficiency virus 1, UniProt Q72547); test: Inhibition of polymerase activity of HIV1 recombinant reverse transcriptase expressed in Escherichia coli
Procedure, shortened: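 Recombinant HIV-1 RT (66 kDa) expressed in E. coli from plasmid pUC12N, partly purified by Sephadex G-25; compounds tested at different concentrations (0.01-50). Reaction: 50 mM Tris-HCl pH 7.8, 6 mM MgCl2, 1 mM DTT, 50 mM KCl, dTTP plus [3H]dTTP, poly(rA)·oligo(dT), 1 U enzyme; 37 °C, 30 min; stopped with ice-cold 5% TCA/pyrophosphate, filter-collected, 3H counted by scintillation.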

SMILES	CC50 at 72 h [1] [µM]	inhibition [2] [%]	IC50 [3] [µM]
Cc1c(C(=O)O[C@H]2[C@H]3OC(C)(C)O[C@H]3O[C@@H]2[C@H]2COC(C)(C)O2)nnn1Cc1ccccc1	3530	3	
Cc1c(C(=O)OC[C@H]2O[C@H](O)[C@H](O)[C@@H](O)[C@H]2O)nnn1Cc1ccccc1	25600	45.6	
Cc1c(C(=O)OC[C@@]2(O)OC[C@@H](O)[C@@H](O)[C@@H]2O)nnn1Cc1ccccc1	800	35.8	
Cc1c(C(=O)OC[C@H]2O[C@H](O)[C@H](O)[C@H]2OCc2ccccc2)nnn1Cc1ccccc1	596	36.2	
Cc1c(C(=O)OC[C@H]2O[C@@H]3OC(C)(C)O[C@@H]3[C@H]2OCc2ccccc2)nnn1Cc1ccccc1	724	65.4	1.98
Cc1c(C(=O)O[C@H]2[C@@H](O)[C@H](O)O[C@H](CO)[C@H]2O)nnn1Cc1ccccc1	1440	14	
Cc1c(C(=O)O[C@H]2[C@H](O)[C@@H](CO)OC(O)[C@@H]2O)nnn1Cc1ccccc1 (some centres not stated)	1800	35.9	
Cc1c(C(=O)OC[C@@]23OC[C@H]4OC(C)(C)O[C@H]4[C@@H]2OC(C)(C)O3)nnn1Cc1ccccc1	3380	47.9	
Cc1cn([C@H]2C[C@H](N=[N+]=[N-])[C@@H](CO)O2)c(=O)[nH]c1=O [ZIDOVUDINE]	126		
CO[C@@H]1O[C@H](COC(=O)c2nnn(Cc3ccccc3)c2C)[C@H]2OC(C)(C)O[C@@H]12	837	63.6	2.2
Cc1c(C(=O)O[C@H]2[C@H](O)[C@H](O)CO[C@]2(O)CO)nnn1Cc1ccccc1	649	45.6	
Cc1c(C(=O)O[C@H]2[C@@H]3OC(C)(C)O[C@@H]3CO[C@]23COC(C)(C)O3)nnn1Cc1ccccc1	2750	43.5	
Cc1c(C(=O)OC[C@H]2O[C@@H](O)[C@H](O)[C@@H]2O)nnn1Cc1ccccc1	1170	33.2	
Cc1c(C(=O)OC[C@H]2O[C@@H]3OC(C)(C)O[C@@H]3[C@H]3OC(C)(C)O[C@H]32)nnn1Cc1ccccc1	123	28.8	
Cc1c(C(=O)O[C@@H]2[C@H]3OC(C)(C)O[C@H]3O[C@@H]2[C@H]2COC(C)(C)O2)nnn1Cc1ccccc1	208	64.7	5
